{
  "source": "ChEMBL document CHEMBL4130403",
  "about": "“Thermoactinoamide A, an Antibiotic Lipophilic Cyclopeptide from the Icelandic Thermophilic Bacterium Thermoactinomyces vulgaris” (2017)",
  "key": {"Escherichia coli [1]": {"test_system": "Escherichia coli", "test": "Antibacterial activity against Escherichia coli ATCC 8739 up to 140 uM measured after overnight incubation", "assay_type": "functional, organism-based", "how_it_was_run": "(§1)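 Liquid growth inhibition in 96-well microplates. Each strain was precultured overnight in Luria Bertoni at 37 °C with stirring, then diluted to 0.03 OD at 620 nm. 200 μL of this suspension was added to wells holding 2-fold serial dilutions of peptide. Plates were incubated overnight at 34 °C with shaking at 450 rpm and read at 620 nm. MIC, run in triplicate, is the lowest concentration giving complete growth inhibition.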"}, "Staphylococcus aureus": {"test_system": "Staphylococcus aureus", "test": "Antibacterial activity against Staphylococcus aureus ATCC 6538 measured after overnight incubation", "assay_type": "functional", "how_it_was_run": "as §1"}, "Enterococcus faecalis [2]": {"test_system": "Enterococcus faecalis", "test": "Antibacterial activity against Enterococcus faecalis ATCC 29212 up to 140 uM measured after overnight incubation", "assay_type": "functional, organism-based", "how_it_was_run": "as §1"}, "Klebsiella pneumoniae [3]": {"test_system": "Klebsiella pneumoniae", "test": "Antibacterial activity against Klebsiella pneumoniae ATCC 11296 up to 140 uM measured after overnight incubation", "assay_type": "functional, organism-based", "settings": "Klebsiella pneumoniae subsp. ozaenae", "how_it_was_run": "as §1"}, "Bacillus cereus [4]": {"test_system": "Bacillus cereus", "test": "Antibacterial activity against Bacillus cereus ATCC 14579 up to 140 uM measured after overnight incubation", "assay_type": "functional, organism-based", "how_it_was_run": "as §1"}, "Pseudomonas aeruginosa [5]": {"test_system": "Pseudomonas aeruginosa", "test": "Antibacterial activity against Pseudomonas aeruginosa ATCC 13388 up to 140 uM measured after overnight incubation", "assay_type": "functional, organism-based", "how_it_was_run": "as §1"}, "Enterococcus faecalis [6]": {"test_system": "Enterococcus faecalis", "test": "Antibacterial activity against Enterococcus faecalis ATCC 29212 measured after overnight incubation", "assay_type": "functional", "how_it_was_run": "as §1"}, "Klebsiella pneumoniae [7]": {"test_system": "Klebsiella pneumoniae", "test": "Antibacterial activity against Klebsiella pneumoniae ATCC 11296 measured after overnight incubation", "assay_type": "functional, Klebsiella pneumoniae subsp. ozaenae", "how_it_was_run": "as §1"}, "Escherichia coli [8]": {"test_system": "Escherichia coli", "test": "Antibacterial activity against Escherichia coli ATCC 8739 measured after overnight incubation", "assay_type": "functional", "how_it_was_run": "as §1"}, "Bacillus cereus [9]": {"test_system": "Bacillus cereus", "test": "Antibacterial activity against Bacillus cereus ATCC 14579 measured after overnight incubation", "assay_type": "functional, organism-based", "how_it_was_run": "(§2)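 Broth microdilution (liquid growth inhibition) in 96-well plates. Overnight Luria Bertoni preculture from one colony at 37 °C with stirring, adjusted to OD620 0.03; 200 μL suspension added to 2-fold serial dilutions of peptide. Plates incubated overnight at 34 °C with shaking (450 rpm), read at OD620. MIC = lowest concentration giving complete growth inhibition; triplicate; gentamicin positive control.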"}, "Pseudomonas aeruginosa [10]": {"test_system": "Pseudomonas aeruginosa", "test": "Antibacterial activity against Pseudomonas aeruginosa ATCC 13388 measured after overnight incubation", "assay_type": "functional, organism-based", "how_it_was_run": "as §2"}},
  "note": "Calls of active or inactive are those of the source. The rule behind the calls is not given here.",
  "data": [
    {"compound": "CC[C@H](C)[C@H]1NC(=O)[C@H](CC(C)C)NC(=O)[C@@H](CC(C)C)NC(=O)[C@H](CC(C)C)NC(=O)[C@H](C(C)C)NC(=O)[C@@H](Cc2ccc(O)cc2)NC1=O", "values": [
      {"measurement": "Activity", "setting": "Escherichia coli [1]", "result": "inactive"},
      {"measurement": "MIC", "setting": "Staphylococcus aureus", "result": 35, "unit": "µM"},
      {"measurement": "Activity", "setting": "Enterococcus faecalis [2]", "result": "inactive"},
      {"measurement": "Activity", "setting": "Klebsiella pneumoniae [3]", "result": "inactive"},
      {"measurement": "Activity", "setting": "Bacillus cereus [4]", "result": "inactive"},
      {"measurement": "Activity", "setting": "Pseudomonas aeruginosa [5]", "result": "inactive"}
    ]},
    {"compound": "CC1(C)S[C@@H]2[C@H](NC(=O)[C@H](N)c3ccccc3)C(=O)N2[C@H]1C(=O)O", "note": "[AMPICILLIN]", "values": [
      {"measurement": "MIC", "setting": "Staphylococcus aureus", "result": 0.11, "unit": "µM"},
      {"measurement": "MIC", "setting": "Enterococcus faecalis [6]", "result": 4.59, "unit": "µM"}
    ]},
    {"compound": "O=C(N[C@H](CO)[C@H](O)c1ccc([N+](=O)[O-])cc1)C(Cl)Cl", "note": "[CHLORAMPHENICOL]", "values": [
      {"measurement": "MIC", "setting": "Klebsiella pneumoniae [7]", "result": 3.17, "unit": "µM"},
      {"measurement": "MIC", "setting": "Escherichia coli [8]", "result": 19.3, "unit": "µM"}
    ]},
    {"compound": "GENTAMICIN", "values": [
      {"measurement": "MIC", "setting": "Bacillus cereus [9]", "result": 17.2, "unit": "µM"},
      {"measurement": "MIC", "setting": "Pseudomonas aeruginosa [10]", "result": 10.5, "unit": "µM"}
    ]}
  ]
}
